Reference: paper PMC2842983 (Journal of medicinal chemistry, 2010)
Entries after “also recorded” stand apart in the source; their conditions may differ. Values belong to the compound of their own block, whether it stands above or below them.

What was measured:
[1] = system: PDGFR; details: cited from earlier work
[2] = system: insulin receptor (InsR); details: cited from earlier work
[3] = target: T1, FGFR1 kinase (Homo sapiens, UniProt P11362); details: cited from earlier work; for IC50: read-out: IC50 for FGFR1 kinase activity
[4] = target: T2, EGFR (Homo sapiens, UniProt P00533); details: cited from earlier work
[5] = system: Src, InsR, EGFR, PDGFR, and several other kinases; details: cited from earlier work
[6] = target: T1, FGFR1 kinase; experiment: ALPHAScreen assay, inhibition of FGFR1 kinase; assay type: biochemical; details: na = not active in the assay
[7] = target: InsR (Homo sapiens, UniProt P06213); experiment: ALPHAScreen kinase assay, InsR; assay type: biochemical; details: kinase from Millipore, na = not active
Procedure, shortened: (§1)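 Recombinant kinase was sourced commercially. In the AlphaScreen format, kinase, biotinylated peptide, ATP and test compound were combined across 10 wells, typically spanning 0.01 µM to 250 µM compound. Phosphorylation ran for 30 minutes and was stopped with EDTA. Phosphopeptide was detected with anti-phosphotyrosine acceptor beads and streptavidin donor beads, and IC50 was derived from the concentration series.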

[8] = target: T2, EGFR; experiment: ALPHAScreen kinase assay, EGFR; assay type: biochemical
Procedure, shortened: as §1

T2 sequence (P00533 25-1210, species assumed): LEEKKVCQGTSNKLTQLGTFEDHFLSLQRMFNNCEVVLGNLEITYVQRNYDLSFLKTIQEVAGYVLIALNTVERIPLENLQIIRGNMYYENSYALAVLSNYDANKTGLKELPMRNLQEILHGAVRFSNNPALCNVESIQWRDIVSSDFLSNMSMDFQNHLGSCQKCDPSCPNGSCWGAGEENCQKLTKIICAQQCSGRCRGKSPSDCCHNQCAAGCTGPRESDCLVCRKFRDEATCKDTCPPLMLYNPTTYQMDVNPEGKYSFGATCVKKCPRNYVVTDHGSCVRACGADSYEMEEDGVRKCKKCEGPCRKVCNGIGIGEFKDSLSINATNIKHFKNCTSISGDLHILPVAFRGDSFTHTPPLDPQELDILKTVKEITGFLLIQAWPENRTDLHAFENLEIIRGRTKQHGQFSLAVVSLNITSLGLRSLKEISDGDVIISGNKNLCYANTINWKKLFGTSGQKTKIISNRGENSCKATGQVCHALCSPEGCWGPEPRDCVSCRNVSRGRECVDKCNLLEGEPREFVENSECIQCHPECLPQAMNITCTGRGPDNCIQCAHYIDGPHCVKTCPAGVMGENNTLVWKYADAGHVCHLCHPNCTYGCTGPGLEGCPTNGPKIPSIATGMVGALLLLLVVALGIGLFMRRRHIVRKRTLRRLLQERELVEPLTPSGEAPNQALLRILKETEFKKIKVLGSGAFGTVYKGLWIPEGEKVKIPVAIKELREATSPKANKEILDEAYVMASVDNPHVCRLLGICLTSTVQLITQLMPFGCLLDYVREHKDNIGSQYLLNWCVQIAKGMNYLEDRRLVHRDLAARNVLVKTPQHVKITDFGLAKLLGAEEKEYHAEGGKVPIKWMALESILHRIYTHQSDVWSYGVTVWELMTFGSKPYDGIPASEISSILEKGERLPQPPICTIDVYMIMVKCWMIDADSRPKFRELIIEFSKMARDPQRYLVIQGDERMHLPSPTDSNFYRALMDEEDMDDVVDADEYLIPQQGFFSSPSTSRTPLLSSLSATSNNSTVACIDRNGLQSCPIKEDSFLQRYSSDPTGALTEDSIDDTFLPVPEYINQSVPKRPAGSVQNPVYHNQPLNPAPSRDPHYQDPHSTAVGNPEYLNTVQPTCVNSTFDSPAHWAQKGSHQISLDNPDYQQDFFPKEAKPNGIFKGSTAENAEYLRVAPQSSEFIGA
T1 sequence (P11362 478-767 limits assumed): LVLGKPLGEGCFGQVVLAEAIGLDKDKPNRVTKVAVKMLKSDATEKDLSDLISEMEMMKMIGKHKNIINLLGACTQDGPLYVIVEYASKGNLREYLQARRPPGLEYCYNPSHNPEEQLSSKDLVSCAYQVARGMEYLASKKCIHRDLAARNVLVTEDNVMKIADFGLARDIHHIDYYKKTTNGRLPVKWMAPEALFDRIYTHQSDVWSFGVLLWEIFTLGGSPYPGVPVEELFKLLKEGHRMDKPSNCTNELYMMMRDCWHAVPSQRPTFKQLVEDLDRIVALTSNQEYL
InsR, sequence (P06213 28-1382, species assumed): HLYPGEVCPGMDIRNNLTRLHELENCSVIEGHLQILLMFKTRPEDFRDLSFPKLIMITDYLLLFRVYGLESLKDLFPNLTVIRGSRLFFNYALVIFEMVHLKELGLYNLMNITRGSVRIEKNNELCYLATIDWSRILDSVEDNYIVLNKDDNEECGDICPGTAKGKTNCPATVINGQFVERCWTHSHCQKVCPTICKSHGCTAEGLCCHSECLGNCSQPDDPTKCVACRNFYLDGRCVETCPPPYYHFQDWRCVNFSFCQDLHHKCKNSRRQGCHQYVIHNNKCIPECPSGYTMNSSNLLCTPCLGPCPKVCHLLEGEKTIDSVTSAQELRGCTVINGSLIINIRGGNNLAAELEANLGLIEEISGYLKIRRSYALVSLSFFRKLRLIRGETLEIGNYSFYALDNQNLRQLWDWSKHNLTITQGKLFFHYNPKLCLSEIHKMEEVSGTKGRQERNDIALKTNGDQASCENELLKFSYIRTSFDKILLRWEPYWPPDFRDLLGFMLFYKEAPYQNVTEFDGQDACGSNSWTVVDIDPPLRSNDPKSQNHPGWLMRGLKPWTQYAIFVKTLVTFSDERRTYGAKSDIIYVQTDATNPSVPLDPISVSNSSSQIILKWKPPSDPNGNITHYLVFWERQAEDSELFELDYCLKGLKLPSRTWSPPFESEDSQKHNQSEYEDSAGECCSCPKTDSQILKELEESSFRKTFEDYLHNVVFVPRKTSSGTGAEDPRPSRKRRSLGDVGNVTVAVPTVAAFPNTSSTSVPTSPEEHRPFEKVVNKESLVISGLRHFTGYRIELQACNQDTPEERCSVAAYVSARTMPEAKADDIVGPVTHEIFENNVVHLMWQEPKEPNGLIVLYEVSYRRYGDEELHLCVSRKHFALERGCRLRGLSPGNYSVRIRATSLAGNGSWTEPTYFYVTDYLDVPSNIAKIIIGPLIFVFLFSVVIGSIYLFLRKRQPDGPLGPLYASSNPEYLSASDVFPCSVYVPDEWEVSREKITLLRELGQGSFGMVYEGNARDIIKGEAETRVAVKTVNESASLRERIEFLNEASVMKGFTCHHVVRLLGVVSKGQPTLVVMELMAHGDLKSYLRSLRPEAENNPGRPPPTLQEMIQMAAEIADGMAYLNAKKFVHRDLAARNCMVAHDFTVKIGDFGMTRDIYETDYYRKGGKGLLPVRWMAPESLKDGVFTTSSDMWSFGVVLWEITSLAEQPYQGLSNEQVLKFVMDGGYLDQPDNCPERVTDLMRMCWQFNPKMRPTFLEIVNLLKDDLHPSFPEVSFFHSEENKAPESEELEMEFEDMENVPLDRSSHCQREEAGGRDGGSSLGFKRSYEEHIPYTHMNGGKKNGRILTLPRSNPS

SMILES: O=CN1CCN(c2ccc(/C=C3\C(=O)Nc4ccccc43)cc2)CC1 [compound 1, SU4984]
inhibition of PDGFR kinase activity [1]: inhibits
inhibition of InsR kinase activity [2]: inhibits
IC50 [3]: 10 to 20 µM
inhibition of EGFR kinase activity [4]: does not inhibit

SMILES: Cc1c[nH]c(/C=C2\C(=O)Nc3ccccc32)c1CCC(=O)O [compound 2, SU5402]
inhibition of PDGFR kinase activity [1]: weak inhibitor
inhibition of InsR kinase activity [2]: does not inhibit
IC50 [3]: 10 to 20 µM
inhibition of EGFR kinase activity [4]: does not inhibit

SMILES: CCN(CC)CCCCNc1ncc2cc(-c3cc(OC)cc(OC)c3)c(NC(=O)NC(C)(C)C)nc2n1 [compound 3, PD173074]
IC50 for other kinases relative to FGFR1 [5]: ≥ 1000 fold
potency of FGFR1 inhibition [3]: nanomolar potency

SMILES: COc1ccc(-c2nc(=O)c3c4c(sc3[nH]2)CC(C)CC4)cc1OC (centres unmarked) [compound 35]
IC50 for inhibition of FGFR1 kinase [6]: do not inhibit

SMILES: COc1cccc(-c2nc(=O)c3c4c(sc3[nH]2)CC(C)CC4)c1 (centres unmarked) [compound 36]
IC50 for inhibition of FGFR1 kinase [6]: do not inhibit

The next lines start with results.

IC50 for inhibition of FGFR1 kinase [6]: weak activity
SMILES: CCOc1cc(/C=C2\NC(=S)NC2=O)ccc1OCCCOc1cc(C)cc(C)c1 [compound 29]

IC50 for inhibition of FGFR1 kinase [6]: weak activity
SMILES: COCc1cc(/C=C2\NC(=S)NC2=O)ccc1OCCCOc1cc(C)cc(C)c1 [compound 30]

IC50 for inhibition of FGFR1 kinase [6]: eliminated activity
SMILES: COc1cc(-c2nc(=O)c3c([nH]2)sc2cc(C(F)(F)F)ccc23)ccc1OCC(=O)O [compound 39]

IC50 [8]: 2 µM
SMILES: COc1cc(-c2nc(=O)c3c([nH]2)sc2ccc(C)cc23)ccc1OCC(=O)O [compound 40]
IC50 InsR [7]: does not inhibit; also recorded: no inhibition
